Measured values taken from ChEMBL document CHEMBL3046203, “Bioactivity-guided fractionation and GC/MS fingerprinting of Angelica sinensis and Angelica archangelica root components for antifungal and mosquito deterrent activity” (2009).
Active and inactive are the calls of the source. No cut-off for these calls is given here.

Legend:
[1] = tested on: Colletotrichum gloeosporioides; experiment: Antifungal activity against Colletotrichum gloeosporioides assessed as as appearance of diffuse zone of inhibition at 2 mM in 2 uL solution by direct bio-autography assay; type: functional, organism-based
Colletotrichum acutatum = experiment: Antifungal activity against Colletotrichum acutatum assessed as appearance of diffuse zone of inhibition at 2 mM in 2 uL solution by direct bio-autography assay; type: functional, organism-based
Aedes aegypti = experiment: Feeding deterrent activity against Aedes aegypti liverpool assessed as proportion of mosquitoes not biting at 25 nmol/cm2 cloth relative to untreated control; type: functional
How it was run: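 In vitro Klun and Debboun module assay with mated nulliparous Ae. aegypti females (red eye Liverpool strain, 5-15 d old), denied water for 24 h before testing. Treatments in ethanol were applied to organdy cloth at 25 nmol/cm2, with an ethanol-treated cloth as control. Testing ran at 24-26 °C and 24-51% RH, 1300-1600 h, using 85 females (17 replicates). Read-out was the proportion not biting.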

Anopheles stephensi = experiment: Feeding deterrent activity against Anopheles stephensi assessed as proportion of mosquitoes not biting at 25 nmol/cm2 cloth relative to untreated control; type: functional
How it was run: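 Klun and Debboun in vitro module assay with mated nulliparous An. stephensi females (Delhi strain, 5-15 d old), given water only for 24 h before testing. Compounds were applied in ethanol to organdy cloth at 25 nmol/cm2 against an ethanol-treated control cloth. Conditions were 24-26 °C and 24-51% RH, 1300-1600 h, with 100 females (20 replicates). The proportion not biting was scored.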

[2] = tested on: Colletotrichum gloeosporioides; experiment: Antifungal activity against Colletotrichum gloeosporioides assessed as as appearance of diffuse zone of inhibition at 2 mM in 2 uL solution by direct bio-autography assay1; type: functional, organism-based

SMILES	growth inhibition (GI) [1]	growth inhibition (GI) (Colletotrichum acutatum)	Ratio (Aedes aegypti)	Ratio (Anopheles stephensi)	growth inhibition (GI) [2]
CO/C=C(/C(=O)OC)c1ccccc1Oc1cc(Oc2ccccc2C#N)ncn1	Active	Active	–	–	–
CC1=CCC[C@@H]2[C@@](C)(CC=O)[C@H](C)CC[C@@]12C [CALLICARPENAL]	–	–	0.91	0.72	–
Cc1cc(C2CC2)nc(Nc2ccccc2)n1	Active	Active	–	–	Active
CCC/C=C1\OC(=O)C2=C1CCC=C2 [LIGUSTILIDE]	–	–	0.79	0.66	–
CCCCNC(=O)n1c(NC(=O)OC)nc2ccccc21	Active	Active	–	–	–
CCN(CC)C(=O)c1cccc(C)c1 [DIETHYLTOLUAMIDE]	–	–	0.67	0.51	–
